Assay results as given in ChEMBL document CHEMBL5335790, “Design, synthesis and biological evaluation of novel 2,4-thiazolidinedione derivatives able to target the human BAG3 protein” (Eur J Med Chem, 2023).
Active and inactive are the calls of the source. No cut-off for these calls is given here.

Assays:
HD-MB03 [1] = test: Sensitization of chemotherapy induced cytotoxicity against human HD-MB03 cells assessed as inhibition of cell growth at 5 uM incubated for 72 hrs in presence of 0.5 unit of vincristine, etoposide, cisplatin, cyclophosphamide by resazurin dye based analysis (reference value: 83.74+/- 0.54%); assay type: functional
[2] = Cytotoxicity against resting human PBMC cells assessed as cell growth inhibition incubated for 72 hrs by MTT assay; assay type: toxicity, cell-based
[3] = molecular target: T1, BAG family molecular chaperone regulator 3 (Homo sapiens, UniProt O95817); test: Binding affinity to CM4 sensorchip immobilized C-terminal His tagged human BAG3 transfected in HEK293T cells assessed as signal saturation at 50 uM by SPR analysis
T1 sequence (O95817 whole entry): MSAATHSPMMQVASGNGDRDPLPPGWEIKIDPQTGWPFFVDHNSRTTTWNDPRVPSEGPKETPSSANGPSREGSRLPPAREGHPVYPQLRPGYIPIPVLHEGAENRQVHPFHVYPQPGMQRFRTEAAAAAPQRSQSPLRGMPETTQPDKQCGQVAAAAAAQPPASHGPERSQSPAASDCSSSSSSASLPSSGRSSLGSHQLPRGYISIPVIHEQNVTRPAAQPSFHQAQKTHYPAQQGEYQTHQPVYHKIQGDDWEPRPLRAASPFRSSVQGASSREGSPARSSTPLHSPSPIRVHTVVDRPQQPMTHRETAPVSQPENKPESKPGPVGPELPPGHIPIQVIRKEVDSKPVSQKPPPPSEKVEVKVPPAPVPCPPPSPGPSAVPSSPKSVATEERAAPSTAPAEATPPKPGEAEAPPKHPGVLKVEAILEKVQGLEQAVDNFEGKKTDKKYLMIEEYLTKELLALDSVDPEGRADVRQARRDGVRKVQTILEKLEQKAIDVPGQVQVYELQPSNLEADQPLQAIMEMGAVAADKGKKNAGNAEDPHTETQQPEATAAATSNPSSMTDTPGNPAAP

HD-MB03 [4] = test: Induction of apoptosis in human HD-MB03 cells assessed as cell shrinkage at 20 uM incubated for 24 hrs in presence of chloroquine by bright field imaging analysis; assay type: functional, cell-based
HD-MB03 [5] = test: Induction of autophagy in human HD-MB03 cells assessed as increase in LC3 green fluorescence at 20 uM incubated for 24 hrs in presence of chloroquine by immunofluorescence analysis; assay type: functional, cell-based
Summary of the method: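 HD-MB03 cells transfected with a fluorescent LC3 plasmid, then treated 24 h later with 20 µM, alone or with chloroquine, for 24 h. Live cells stained 30 min with 50 nM LysoTracker Red and 10 µM Hoechst, then imaged by confocal microscopy. Fluorescence per field was expressed relative to DMSO control set to 1. Mean ± SD of three experiments; 2-way ANOVA.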

HD-MB03 [6] = test: Cytotoxicity against human HD-MB03 cells assessed as inhibition of cell growth at 10 uM incubated for 72 hrs by resazurin dye based analysis relative to control; assay type: functional
Summary of the method: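 Resazurin viability in HD-MB03 cells, 2000/well, single-agent arm of the 6x6 matrix. Inhibitor was added 24 h after seeding, in a 6-point 2-fold series, duplicates, two independent experiments. After 72 h exposure, resazurin was added at 44 µM final for 3 h at 37 °C and fluorescence read at 590 nm. Viability normalized to 1 µM bortezomib and 0.5% DMSO controls.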

HD-MB03 [7] = test: Sensitization of chemotherapy induced cytotoxicity against human HD-MB03 cells assessed as inhibition of cell growth at 1.25 uM incubated for 72 hrs in presence of 0.25 unit of vincristine, etoposide, cisplatin, cyclophosphamide by resazurin dye based analysis (reference value: 73.44 +/- 0.92%); assay type: functional
HD-MB03 [8] = test: Sensitization of chemotherapy induced cytotoxicity against human HD-MB03 cells assessed as inhibition of cell growth at 20 uM incubated for 72 hrs in presence of 2 unit of vincristine, etoposide, cisplatin, cyclophosphamide by resazurin dye based analysis (reference value: 97.7 +/- 1.3%); assay type: functional
[9] = molecular target: T1, BAG family molecular chaperone regulator 3; test: Binding affinity to CM4 sensorchip immobilized C-terminal His tagged human BAG3 transfected in HEK293T cells assessed as binding capacity at 50 uM by SPR analysis
Summary of the method: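 SPR screen on BAG3-His amine-coupled to a CM4 chip at 60 µg/mL in pH 2.8 acetate. Compound at 50 µM in PBS with 5% DMSO and 0.05% P20 was injected for 90 s at 30 µL/min, then washed. Chip regenerated with 10 mM glycine pH 3. Bound RU read at equilibrium against a void flow cell; 3–10 repeats, mean ± SEM.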

HD-MB03 [10] = test: Sensitization of chemotherapy induced cytotoxicity against human HD-MB03 cells assessed as inhibition of cell growth at 1.25 uM incubated for 72 hrs in presence of 0.5 unit of vincristine, etoposide, cisplatin, cyclophosphamide by resazurin dye based analysis (reference value: 83.74+/- 0.54%); assay type: functional

Activity [3]: Active
Activity [9]: > 5 RU
Structure (SMILES): CC(C(=O)N1CCOCC1)N1C(=O)S/C(=C\c2cccc(O)c2O)C1=O (racemic)
inhibition at 5 µM (HD-MB03 [1]): 88.4%
GI50 at 72 h [2]: > 100 µM
Activity (HD-MB03 [4]): Active
Activity (HD-MB03 [5]): inactive
inhibition at 10 µM (HD-MB03 [6]): 26.8%
inhibition at 1.25 µM (HD-MB03 [7]): 70.3%
inhibition at 20 µM (HD-MB03 [8]): 90.5%
inhibition at 1.25 µM (HD-MB03 [10]): 82.7%
